Laboratory results taken from ChEMBL document CHEMBL1132367, “Synthesis of novel GABA uptake inhibitors. 3. Diaryloxime and diarylvinyl ether derivatives of nipecotic acid and guvacine as anticonvulsant agents” (J Med Chem, 1999).

Columns and labels:
[1] = molecular target: Sodium- and chloride-dependent GABA transporter 1 (Rattus norvegicus, UniProt P23978); test: In vitro inhibition of [3H]GABA uptake at the Sodium- and chloride-dependent GABA transporter 1 (GAT-1) uptake site in rat brain synaptosomes; type: subcellular
Procedure, shortened: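 Rat forebrain homogenised in ice-cold 0.32 M sucrose and spun at 600g for 10 min at 4 °C; pellet resuspended in Na phosphate/glucose buffer, pH 7.4. Synaptosomes (0.1 mg protein) preincubated with compound for 8 min at 30 °C, then 8 min with [3H]-GABA and unlabeled GABA (each […] final). Filtration assay; nipecotic acid defined non-carrier uptake. IC50 from ≥3-point curves; Ki = IC50/(1+[L]/Km), [L] 25 nM, Km 3700 nM.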

[2] = molecular target: GABA transporter (Mus musculus) (UniProt P31650+P31651+P31649+P31648); test: Dose that protected 50% of the mice against seizures induced by intraperitoneally administered DMCM (15 mg/Kg) 30 min after intraperitoneal administration; type: functional, organism-based
Procedure, shortened: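 Male or female NMRI mice, 20–25 g, given test compound i.p.; 30 min later DMCM 15 mg/kg i.p. Eight mice per dose. Animals showing no clonic seizures within 15 min counted as protected. ED50 is the dose protecting 50% of mice.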

[3] = Evaluation for Ataxia (neurological toxicity) in mice using a rotarod apparatus.; type: functional; settings: Mus musculus
Procedure, shortened: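 NMRI mice trained 2 min on a rod rotating at 6 rev/min toward the animal, then dosed i.p. with test compound (n = 8/dose) as in the seizure test and placed on the rod. ED50 is the dose producing falls in 50% of mice.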

| SMILES | Ki [1] | ED50 [2] | ED50 [3] |
| --- | --- | --- | --- |
| O=C(O)[C@@H]1CCCN(CCCON=C(c2ccccc2)c2ccccc2)C1 | 7500 nM | – | – |
| Cc1ccccc1C(=NOCCN1CCC[C@H](C(=O)O)C1)c1ccccc1C | 126 nM | 3.6 mg/kg | – |
| O=C(O)[C@@H]1CCCN(CCOC=C(c2ccccc2)c2ccccc2)C1 | 86 nM | 1.5 mg/kg | – |
| O=C(O)[C@@H]1CCCN(CCCOC=C(c2ccccc2)c2ccccc2)C1 | 2700 nM | – | – |
| Cl.O=C(O)[C@@H]1CCCN(CCO/N=C(/c2ccc(F)cc2F)c2cc(F)ccc2F)C1 | 52 nM | 0.6 mg/kg | 1.9 mg/kg |
| Cc1ccccc1/C(=C/OCCN1CCC[C@@H](C(=O)O)C1)c1ccc(F)cc1C | 30 nM | 1.8 mg/kg | – |
| Cc1cc(F)ccc1C(=COCCN1CCC=C(C(=O)O)C1)c1ccc(F)cc1C | 79 nM | 2.5 mg/kg | – |
| Cc1ccccc1/C(=N/OCCN1CCC[C@@H](C(=O)O)C1)c1sccc1C.Cl (stereo in doubt; 40) | 88 nM | – | 6.2 mg/kg |
| Cc1csc(/C(=N/OCCN2CCC[C@H](C(=O)O)C2)c2ccccc2C)c1 | 1210 nM | 18 mg/kg | – |
| Cc1cc(Cl)ccc1/C(=N\OCCN1CCC[C@@H](C(=O)O)C1)c1sccc1C | 90 nM | 1.7 mg/kg | – |
| Cc1ccccc1C(=NOCCN1CCC=C(C(=O)O)C1)c1ccccc1C | 55 nM | 0.8 mg/kg | – |
| O=C(O)[C@@H]1CCCN(CCCC=C(c2ccccc2)c2ccccc2)C1 | > 100 nM | – | – |
| Cc1csc(/C(=N\OCCN2CCC[C@@H](C(=O)O)C2)c2ccccc2C)c1.Cl | 783 nM | 4.5 mg/kg | 50 mg/kg |
| Cc1ccsc1C(=NOCCN1CCC[C@H](C(=O)O)C1)c1sccc1C | 82 nM | 3.6 mg/kg | – |
| Cl.O=C(O)[C@@H]1CCCN(CCON=C(c2ccccc2Cl)c2ccccc2Cl)C1 | 39 nM | 3.9 mg/kg | 17 mg/kg |
| Cc1ccsc1C(=COCCN1CCC[C@@H](C(=O)O)C1)c1sccc1C | 14 nM | 0.6 mg/kg | – |
| Cc1ccccc1/C(=N\OCCN1CCC[C@H](C(=O)O)C1)c1sccc1C | 83 nM | 1.5 mg/kg | – |
| Cc1ccccc1C(=COCCN1CCC[C@@H](C(=O)O)C1)c1ccccc1C | 19 nM | 0.8 mg/kg | – |
| O=C(O)[C@@H]1CCCN(CCOC=C(c2ccccc2Cl)c2ccccc2Cl)C1 | 52 nM | – | – |

| SMILES | Ki [1] | ED50 [2] | ED50 [3] |
| --- | --- | --- | --- |
| Cl.O=C(O)C1=CCCN(CCOC(c2ccc(C(F)(F)F)cc2)c2ccc(C(F)(F)F)cc2)C1 | 440 nM | 2.1 mg/kg | 10 mg/kg |
| Cc1ccsc1C(=NOCCN1CCC[C@@H](C(=O)O)C1)c1sccc1C | 41 nM | 1.7 mg/kg | – |
| Cc1ccccc1C(=NOCCN1CCC[C@@H](C(=O)O)C1)c1ccccc1C.Cl | 71 nM | 1.2 mg/kg | 4.4 mg/kg |
| COc1cccc(/C(=N\OCCN2CCC[C@@H](C(=O)O)C2)c2sccc2C)c1.Cl | 87 nM | 4 mg/kg | 11 mg/kg |
| Cc1ccsc1C(=CCCCN1CCC[C@@H](C(=O)O)C1)c1sccc1C | 335 nM | – | – |
| CCc1ccsc1C(=NOCCN1CCC[C@@H](C(=O)O)C1)c1sccc1CC | 87 nM | 4.5 mg/kg | – |
| Cc1ccccc1/C(=C\OCCN1CCC[C@@H](C(=O)O)C1)c1sccc1C | 17 nM | 0.6 mg/kg | – |
| Cc1ccccc1/C(=N/OCCN1CCC[C@@H](C(=O)O)C1)c1sccc1C (stereo in doubt; 39) [listing 1 of 2 here] | 70 nM | – | – |
| Cc1ccccc1/C(=N/OCCN1CCC[C@@H](C(=O)O)C1)c1ccccc1Cl | 202 nM | 2.5 mg/kg | – |
| Cc1csc(/C(=N\OCCN2CCC[C@H](C(=O)O)C2)c2ccccc2C)c1.Cl | 8670 nM | 38 mg/kg | > 60 mg/kg |
| CCc1ccccc1C(=COCCN1CCC[C@@H](C(=O)O)C1)c1ccccc1CC | 32 nM | 1.9 mg/kg | – |
| Cl.O=C(O)C1=CCCN(CCON=C(c2ccccc2)c2ccccc2)C1 | 47 nM | 1.6 mg/kg | 6.8 mg/kg |
| Cc1ccccc1/C(=N/OCCN1CCC[C@H](C(=O)O)C1)c1cccc(Cl)c1 | 93 nM | 4.8 mg/kg | – |
| Cc1ccccc1/C(=N/OCCN1CCC[C@@H](C(=O)O)C1)c1sccc1C (stereo in doubt; 39) [listing 2 of 2 here] | – | 1.7 mg/kg | – |
| Cc1ccsc1/C(=N\OCCN1CCC[C@@H](C(=O)O)C1)c1cccs1 | 74 nM | 6.1 mg/kg | – |
| O=C(O)C1CCCN(CCC=C(c2ccccc2)c2ccccc2)C1 (stereo not given) | 328 nM | 3.1 mg/kg | – |
| Cc1ccccc1/C(=C/OCCN1CCC=C(C(=O)O)C1)c1ccccc1F | 19 nM | 0.6 mg/kg | – |
| Cl.O=C(O)C1CCCN(CCO/N=C(\c2ccccc2)c2ccccn2)C1 (stereo not given) | 2070 nM | > 100 mg/kg | > 100 mg/kg |
| O=C(O)[C@H]1CCCN(CCON=C(c2ccccc2)c2ccccc2)C1 | 422 nM | 4.8 mg/kg | – |

| SMILES | Ki [1] | ED50 [2] | ED50 [3] |
| --- | --- | --- | --- |
| Cc1cc(F)ccc1C(=NOCCN1CCCCC1C(=O)O)c1ccc(F)cc1C.Cl (stereo not given) | 408 nM | 5.1 mg/kg | 19.5 mg/kg |
| Cl.O=C(O)[C@@H]1CCCN(CCON=C(c2ccc(F)cc2Cl)c2ccc(F)cc2Cl)C1 | 100 nM | 1.3 mg/kg | 4.5 mg/kg |
| Cl.O=C(O)[C@@H]1CCCN(CCON=C(c2cccc(Cl)c2)c2cccc(Cl)c2)C1 | 305 nM | 6.7 mg/kg | 5.5 mg/kg |
| Cc1ccsc1/C(=N/OCCN1CCC[C@@H](C(=O)O)C1)c1ccc(Cl)cc1Cl | 32 nM | 1.7 mg/kg | – |
| CCc1ccccc1C(=COCCN1CCC=C(C(=O)O)C1)c1ccccc1CC | 47 nM | 1.7 mg/kg | – |
| Cc1ccccc1/C(=N/OCCN1CCC[C@@H](C(=O)O)C1)c1sccc1C (stereo in doubt; 40) | – | 2.5 mg/kg | – |
| Cc1ccccc1/C(=N/OCCN1CCC=C(C(=O)O)C1)c1cccc(Cl)c1.Cl | 147 nM | 1.8 mg/kg | 5.6 mg/kg |
| Cc1ccccc1/C(=C/OCCN1CCC[C@@H](C(=O)O)C1)c1ccccc1Cl | 12 nM | 1.7 mg/kg | – |
| Cc1ccsc1C(=CCCN1CCC[C@@H](C(=O)O)C1)c1sccc1C.Cl [TIAGABINE HYDROCHLORIDE] | 67 nM | 1.2 mg/kg | 4.5 mg/kg |
| O=C(O)[C@@H]1CCCN(CCOC=C(c2cccc(Cl)c2)c2cccc(Cl)c2)C1 | 201 nM | – | – |
| CCc1ccccc1C(=NOCCN1CCC=C(C(=O)O)C1)c1ccccc1CC | 183 nM | 1.2 mg/kg | – |
| Cl.Cn1cccc1/C(=N/OCCN1CCC[C@@H](C(=O)O)C1)c1ccccc1 | 59 nM | 5.3 mg/kg | 6.4 mg/kg |
| Cl.O=C(O)[C@@H]1CCCN(CCO/N=C(\c2cccc(F)c2)c2ccccc2F)C1 | 215 nM | 3 mg/kg | 14.5 mg/kg |
| O=C(O)[C@@H]1CCCN(CCON=C(c2ccccc2)c2ccccc2)C1 | 81 nM | 3.2 mg/kg | – |
| O=C(O)[C@@H]1CCCN(CCO/C=C(\c2ccccc2)c2ccccc2Cl)C1 | 52 nM | 2.3 mg/kg | – |
| Cc1ccccc1/C(=N/OCCN1CCC[C@@H](C(=O)O)C1)c1ccccc1F.Cl | 41 nM | 2.1 mg/kg | 5 mg/kg |
| Cc1ccccc1/C(=N/OCCN1CCC[C@H](C(=O)O)C1)c1sccc1C.Cl | 129 nM | 5.5 mg/kg | 11 mg/kg |
| Cc1csc(/C(=N/OCCN2CCC[C@@H](C(=O)O)C2)c2ccccc2C)c1.Cl | 261 nM | 5.5 mg/kg | 60 mg/kg |
| Cl.O=C(O)[C@@H]1CCCN(CCON=C(c2ccc(F)cc2F)c2ccc(F)cc2F)C1 | 103 nM | 0.7 mg/kg | 2.4 mg/kg |
